Data: ChEMBL document CHEMBL1914423, “New imidazo[2,1-b]thiazole derivatives: synthesis, in vitro anticancer evaluation, and in silico studies” (Eur J Med Chem, 2011)

What was measured:
Type in all cases: functional
[1] = system: SNB-19; test: Anticancer activity against human SNB19 cells assessed as cell growth at 10^-5 M after 48 hrs by SRB assay; settings: SNB-19, 48 h, read-out: Activity
[2] = system: EKVX; test: Anticancer activity against human EKVX cells assessed as cell growth at 10^-5 M after 48 hrs by SRB assay; settings: read-out: Activity
Procedure, shortened: (§1)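 NCI-60 single-dose screen at one concentration. Cells grown in RPMI 1640 with 5% FBS and 2 mM L-glutamine, plated at 5000–40,000 cells/well, and pre-incubated 24 h at 37 °C in 5% CO2 before DMSO-dissolved drug was added. Cells fixed with TCA, SRB-stained, absorbance read at 515 nm. Percent growth calculated against time-zero and untreated control plates.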

[3] = system: MDA-MB-231; test: Anticancer activity against human MDA-MB-231 cells assessed as cell growth at 10^-5 M after 48 hrs by SRB assay; settings: MDA-MB-231, 48 h, read-out: Activity; procedure, shortened: as §1
[4] = system: SK-MEL-2; test: Anticancer activity against human SK-MEL-2 cells assessed as cell growth at 10^-5 M after 48 hrs by SRB assay; settings: SK-MEL-2, 48 h, read-out: Activity
[5] = system: SR; test: Anticancer activity against human SR cells assessed as cell growth at 10^-5 M after 48 hrs by SRB assay; settings: read-out: Activity
Procedure, shortened: (§2)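 NCI-60 single-dose screen: cells in RPMI 1640 with 5% FBS and 2 mM L-glutamine, plated at 5000–40,000 cells/well by doubling time, and preincubated 24 h at 37 °C. Compound given at one concentration from DMSO stock. Cells TCA-fixed and SRB-stained, absorbance at 515 nm. Percent growth relative to time-zero and untreated controls; inhibition % = 100 − growth %.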

[6] = system: HCT-116; test: Anticancer activity against human HCT116 cells assessed as cell growth at 10^-5 M after 48 hrs by SRB assay; settings: HCT-116, 48 h, read-out: Activity; procedure, shortened: as §1
[7] = system: HOP-92; test: Anticancer activity against human HOP92 cells assessed as cell growth at 10^-5 M after 48 hrs by SRB assay; settings: HOP-92, 48 h, read-out: Activity; procedure, shortened: as §1
[8] = system: NCI-H322M; test: Anticancer activity against human NCI-H322M cells assessed as cell growth at 10^-5 M after 48 hrs by SRB assay; settings: read-out: Activity
[9] = system: IGROV-1; test: Anticancer activity against human IGROV1 cells assessed as cell growth at 10^-5 M after 48 hrs by SRB assay; settings: IGROV-1, 48 h, read-out: Activity; procedure, shortened: as §1
[10] = system: UACC-257; test: Anticancer activity against human UACC257 cells assessed as cell growth at 10^-5 M after 48 hrs by SRB assay; settings: UACC-257, 48 h, read-out: Activity; procedure, shortened: as §2
[11] = system: UO-31; test: Anticancer activity against human UO31 cells assessed as cell growth at 10^-5 M after 48 hrs by SRB assay; settings: UO-31, 48 h, read-out: Activity; procedure, shortened: as §2
[12] = system: NCI-H460; test: Anticancer activity against human NCI-H460 cells assessed as cell growth at 10^-5 M after 48 hrs by SRB assay; settings: NCI-H460, 48 h, read-out: Activity
[13] = system: BT-549; test: Anticancer activity against human BT549 cells assessed as cell growth at 10^-5 M after 48 hrs by SRB assay; settings: BT-549, 48 h, read-out: Activity; procedure, shortened: as §1
[14] = system: HT-29; test: Anticancer activity against human HT-29 cells assessed as cell growth at 10^-5 M after 48 hrs by SRB assay; settings: HT-29, 48 h, read-out: Activity; procedure, shortened: as §1
[15] = system: MOLT-4; test: Anticancer activity against human MOLT4 cells assessed as cell growth at 10^-5 M after 48 hrs by SRB assay; settings: MOLT-4, 48 h, read-out: Activity
[16] = system: HOP-62; test: Anticancer activity against human HOP62 cells assessed as cell growth at 10^-5 M after 48 hrs by SRB assay; settings: HOP-62, 48 h, read-out: Activity; procedure, shortened: as §1
[17] = system: CCRF-CEM; test: Anticancer activity against human CCRF-CEM cells assessed as cell growth at 10^-5 M after 48 hrs by SRB assay; settings: read-out: Activity; procedure, shortened: as §1
[18] = system: SK-MEL-5; test: Anticancer activity against human SK-MEL-5 cells assessed as cell growth at 10^-5 M after 48 hrs by SRB assay; settings: SK-MEL-5, 48 h, read-out: Activity
[19] = system: A549; test: Anticancer activity against human A549 cells assessed as cell growth at 10^-5 M after 48 hrs by SRB assay; settings: A549, 48 h, read-out: Activity; procedure, shortened: as §1
[20] = system: OVCAR-4; test: Anticancer activity against human OVCAR4 cells assessed as cell growth at 10^-5 M after 48 hrs by SRB assay; settings: OVCAR-4, 48 h, read-out: Activity
[21] = system: UACC-62; test: Anticancer activity against human UACC62 cells assessed as cell growth at 10^-5 M after 48 hrs by SRB assay; settings: UACC-62, 48 h, read-out: Activity; procedure, shortened: as §2
[22] = system: NCI-H522; test: Anticancer activity against human NCI-H522 cells assessed as cell growth at 10^-5 M after 48 hrs by SRB assay; settings: NCI-H522, 48 h, read-out: Activity
[23] = system: T47D; test: Anticancer activity against human T47D cells assessed as cell growth at 10^-5 M after 48 hrs by SRB assay; settings: read-out: Activity; procedure, shortened: as §2
[24] = system: NCI-H23; test: Anticancer activity against human NCI-H23 cells assessed as cell growth at 10^-5 M after 48 hrs by SRB assay; settings: NCI-H23, 48 h, read-out: Activity
[25] = system: NCI/ADR-RES; test: Anticancer activity against human NCI/ADR-RES cells assessed as cell growth at 10^-5 M after 48 hrs by SRB assay; settings: read-out: Activity
[26] = system: RXF 393; test: Anticancer activity against human RXF393 cells assessed as cell growth at 10^-5 M after 48 hrs by SRB assay; settings: RXF 393, 48 h, read-out: Activity
[27] = system: SF-539; test: Anticancer activity against human SF539 cells assessed as cell growth at 10^-5 M after 48 hrs by SRB assay; settings: SF-539, 48 h, read-out: Activity
[28] = system: COLO 205; test: Anticancer activity against human COLO205 cells assessed as cell growth at 10^-5 M after 48 hrs by SRB assay; settings: COLO 205, 48 h, read-out: Activity; procedure, shortened: as §1
[29] = system: SW-620; test: Anticancer activity against human SW620 cells assessed as cell growth at 10^-5 M after 48 hrs by SRB assay; settings: SW-620, 48 h, read-out: Activity; procedure, shortened: as §2
[30] = system: MDA-MB-468; test: Anticancer activity against human MDA-MB-468 cells assessed as cell growth at 10^-5 M after 48 hrs by SRB assay; settings: MDA-MB-468, 48 h, read-out: Activity
[31] = system: MCF7; test: Anticancer activity against human MCF7 cells assessed as cell growth at 10^-5 M after 48 hrs by SRB assay; settings: MCF7, 48 h, read-out: Activity; procedure, shortened: as §1
[32] = system: M14; test: Anticancer activity against human M14 cells assessed as cell growth at 10^-5 M after 48 hrs by SRB assay; settings: M14, 48 h, read-out: Activity; procedure, shortened: as §1

Row | SMILES | growth at 10 µM [1] [%] | growth at 10 µM [2] [%] | growth at 10 µM [3] [%] | growth at 10 µM [4] [%] | growth at 10 µM [5] [%] | growth at 10 µM [6] [%] | growth at 10 µM [7] [%] | growth at 10 µM [8] [%] | growth at 10 µM [9] [%] | growth at 10 µM [10] [%] | growth at 10 µM [11] [%] | growth at 10 µM [12] [%] | growth at 10 µM [13] [%] | growth at 10 µM [14] [%] | growth at 10 µM [15] [%] | growth at 10 µM [16] [%] | growth at 10 µM [17] [%] | growth at 10 µM [18] [%] | growth at 10 µM [19] [%] | growth at 10 µM [20] [%] | other results
1 | O=C(NCCNc1nccc(-c2c(-c3cccc(O)c3)nc3sccn23)n1)Nc1cccc(C(F)(F)F)c1 | 89.5 | 91.2 | 37.7 | 54.4 | 59.2 | 56.8 | 54.5 | 76.8 | 65.6 | 25.3 | 75.2 | 80.1 | 41.1 | 38.9 | 59.8 | 83.5 | 23.1 | 53.5 | 39.3 | 110 | growth at 10 µM [21]: 29.4%; growth at 10 µM [22]: -5.9%; growth at 10 µM [23]: 63.8%; growth at 10 µM [24]: 96.2%; growth at 10 µM [25]: 108%; growth at 10 µM [26]: 26.2%; growth at 10 µM [27]: 98.5%; growth at 10 µM [28]: 53.2%; growth at 10 µM [29]: 30.3%; growth at 10 µM [30]: -40.6%; growth at 10 µM [31]: 55.6%; growth at 10 µM [32]: -21.7%
2 | O=C(NCCNc1nccc(-c2c(-c3cccc(O)c3)nc3sccn23)n1)Nc1cc(C(F)(F)F)cc(C(F)(F)F)c1 | 90.8 | 52.2 | 41.4 | 110 | 65.3 | 66.3 | 74.4 | 87 | 65.2 | 57 | 73.1 | 51.8 | 87.6 | 63.1 | 60.2 | 118 | 39.1 | 59.7 | 57.7 | 121 | growth at 10 µM [21]: 54.4%; growth at 10 µM [22]: 69.5%; growth at 10 µM [23]: 72%; growth at 10 µM [24]: 90.9%; growth at 10 µM [25]: 87.8%; growth at 10 µM [26]: 41.4%; growth at 10 µM [27]: 96.5%; growth at 10 µM [28]: 45.1%; growth at 10 µM [29]: 73.5%; growth at 10 µM [30]: 57.8%; growth at 10 µM [31]: 67.5%; growth at 10 µM [32]: 21.4%
3 | COc1cccc(-c2nc3sccn3c2-c2ccnc(NCCNC(=O)c3ccccc3)n2)c1 | 110 | 106 | 83.5 | 73.3 | 79.8 | 81.8 | 77.8 | 110 | 69.2 | 69.7 | 53.8 | 84.9 | 85.1 | 53.5 | 53.4 | 111 | 52.5 | 55.3 | 75.3 | 109 | growth at 10 µM [21]: 24.6%; growth at 10 µM [22]: 61.8%; growth at 10 µM [23]: 61.9%; growth at 10 µM [24]: 87.3%; growth at 10 µM [25]: 70.5%; growth at 10 µM [26]: 86.3%; growth at 10 µM [27]: 97.7%; growth at 10 µM [28]: 51.8%; growth at 10 µM [29]: 114%; growth at 10 µM [30]: 79.4%; growth at 10 µM [31]: 81.7%; growth at 10 µM [32]: 40.1%
